Results as given in ChEMBL document CHEMBL4257537, “Design, synthesis, and biological evaluation of m-amidophenol derivatives as a new class of antitubercular agents” (Medchemcomm, 2018).
In brackets after ≈: the same amount, converted by molar mass.

Key:
Format in all cases: functional
[1] = test system: Mycobacterium tuberculosis; test: Antimycobacterial activity against rifampicin-resistant Mycobacterium tuberculosis isolate P103 after 7 days by microplate alamar blue assay; details: isolate P103, 168 h
Outline: (§1)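 Each well held a 1/100 culture dilution plus 10-point two-fold DMSO dilutions (top 100 µg/mL, final DMSO 2%). INH and RIF were the positive controls. After 7 days at 37 °C, Tween 80 and alamarBlue were added for 16–24 h. MIC was the lowest concentration preventing the blue-to-pink change.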

[2] = test system: Mycobacterium tuberculosis; test: Antimycobacterial activity against rifampicin-resistant Mycobacterium tuberculosis isolate P91 after 7 days by microplate alamar blue assay; details: isolate P91, 168 h; outline: as §1
[3] = test system: Mycobacterium tuberculosis; test: Antimycobacterial activity against rifampicin-resistant Mycobacterium tuberculosis isolate R7 after 7 days by microplate alamar blue assay; details: isolate R7, 168 h; outline: as §1
[4] = test system: Mycobacterium tuberculosis; test: Antimycobacterial activity against rifampicin/isoniazid/pyrazinamide-resistant Mycobacterium tuberculosis isolate P71 after 7 days by microplate alamar blue assay; details: isolate P71, 168 h; outline: as §1
[5] = test system: Mycobacterium tuberculosis; test: Antimycobacterial activity against rifampicin-resistant Mycobacterium tuberculosis isolate P90 after 7 days by microplate alamar blue assay; details: isolate P90, 168 h; outline: as §1
[6] = test system: Mycobacterium tuberculosis; test: Antimycobacterial activity against rifampicin-resistant Mycobacterium tuberculosis isolate P98 after 7 days by microplate alamar blue assay; details: isolate P98, 168 h; outline: as §1

| SMILES | MIC [1] | MIC [2] | MIC [3] | MIC [4] | MIC [5] | MIC [6] |
| --- | --- | --- | --- | --- | --- | --- |
| O=C(Nc1cc(O)cc(Cc2ccccc2)c1)c1ccccc1 | 0.39 µg/mL (≈ 1.29 µM) | 0.39 µg/mL (≈ 1.29 µM) | 0.78 µg/mL (≈ 2.57 µM) | > 100 µg/mL | > 100 µg/mL | > 100 µg/mL |
| O=C(Nc1cc(O)cc(Cc2ccccc2)c1)C1CCCCC1 | 0.39 µg/mL (≈ 1.26 µM) | 0.39 µg/mL (≈ 1.26 µM) | 3.12 µg/mL (≈ 10.1 µM) | > 100 µg/mL | > 100 µg/mL | > 100 µg/mL |
